# Laboratory results published in ChEMBL document CHEMBL1149693, “Selective reversible inhibition of human butyrylcholinesterase by aryl amide derivatives of phenothiazine” (Bioorg Med Chem, 2007).
# pKi: −log10 of the molar value. Activity calls are given as the source filed them. The calls are words filed in the database; no cut-off is given here.
# Columns and labels:
# Cholinesterase = Cholinesterase (Homo sapiens, UniProt P06276); test: Inhibition of human plasma BuChE activity; type: cell-free
# Outline: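 Modified Ellman assay with purified human serum BuChE (0.05 U) in 0.005% gelatin, buffered DTNB pH 8.0. Inhibitor in 50% aqueous acetonitrile (1.67% v/v final), 1:10 serial dilutions. Butyrylthiocholine 3 × 10^-5 to 1.6 × 10^-4 M. A412 read every 5 s for 1 min at 23 °C, at least triplicate. Ki from slope replot of Lineweaver–Burk lines (no inhibitor, two inhibitor levels).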
# [1] = target: Acetylcholinesterase (Homo sapiens) (UniProt P22303); test: Inhibition of recombinant human AChE activity
# Outline: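 Ellman-type assay with recombinant human AChE (0.03 U) in 0.005% gelatin and buffered DTNB pH 8.0. Inhibitor in 50% aqueous acetonitrile, tested as 1:10 serial dilutions. Acetylthiocholine 3 × 10^-5 to 1.6 × 10^-4 M. Absorbance at 412 nm every 5 s over 1 min, 23 °C, generally triplicate and averaged. Lineweaver–Burk plots with and without inhibitor.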
# Sequence of Cholinesterase (P06276 whole entry): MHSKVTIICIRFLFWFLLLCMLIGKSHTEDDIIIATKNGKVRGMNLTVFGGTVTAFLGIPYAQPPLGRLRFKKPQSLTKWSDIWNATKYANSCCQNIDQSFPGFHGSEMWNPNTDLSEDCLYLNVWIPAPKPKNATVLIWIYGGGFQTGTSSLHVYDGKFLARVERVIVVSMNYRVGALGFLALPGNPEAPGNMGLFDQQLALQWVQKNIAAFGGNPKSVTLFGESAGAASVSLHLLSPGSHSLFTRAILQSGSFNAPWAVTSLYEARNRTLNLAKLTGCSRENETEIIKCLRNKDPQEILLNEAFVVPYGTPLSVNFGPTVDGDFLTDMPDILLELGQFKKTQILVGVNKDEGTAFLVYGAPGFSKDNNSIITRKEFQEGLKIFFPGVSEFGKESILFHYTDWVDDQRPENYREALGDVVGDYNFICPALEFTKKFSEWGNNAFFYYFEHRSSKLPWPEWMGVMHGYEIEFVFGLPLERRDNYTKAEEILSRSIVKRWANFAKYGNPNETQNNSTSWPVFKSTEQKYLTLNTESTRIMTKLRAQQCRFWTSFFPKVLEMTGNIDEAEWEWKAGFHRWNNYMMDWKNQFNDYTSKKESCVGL
# Sequence of Acetylcholinesterase (Homo sapiens) (P22303 whole entry): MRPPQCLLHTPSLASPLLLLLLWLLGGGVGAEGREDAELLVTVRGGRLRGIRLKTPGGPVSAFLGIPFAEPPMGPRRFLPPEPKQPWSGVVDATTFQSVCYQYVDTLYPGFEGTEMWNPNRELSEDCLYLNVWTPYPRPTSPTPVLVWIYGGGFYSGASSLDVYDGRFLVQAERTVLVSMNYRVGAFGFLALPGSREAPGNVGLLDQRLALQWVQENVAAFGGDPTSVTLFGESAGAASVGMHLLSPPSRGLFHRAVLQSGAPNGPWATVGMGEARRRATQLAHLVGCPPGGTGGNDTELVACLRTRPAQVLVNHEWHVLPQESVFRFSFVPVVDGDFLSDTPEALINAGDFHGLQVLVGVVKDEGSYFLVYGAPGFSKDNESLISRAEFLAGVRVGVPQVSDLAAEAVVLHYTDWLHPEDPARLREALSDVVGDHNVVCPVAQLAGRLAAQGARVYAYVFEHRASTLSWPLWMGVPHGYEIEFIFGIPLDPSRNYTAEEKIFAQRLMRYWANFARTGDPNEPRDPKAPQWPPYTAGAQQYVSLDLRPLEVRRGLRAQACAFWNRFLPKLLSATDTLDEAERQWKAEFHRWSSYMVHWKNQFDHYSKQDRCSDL
SMILES,pKi (Cholinesterase),Activity [1]
O=C(c1cccc2ccccc12)N1c2ccccc2Sc2ccccc21,7.06,inactive
O=C(C(=O)N1c2ccccc2Sc2ccccc21)N1c2ccccc2Sc2ccccc21,6.66,inactive
CC(CC(=O)N1c2ccccc2Sc2ccccc21)c1ccccc1 (stereo not drawn),5.77,inactive
Cc1ccc(C(=O)N2c3ccccc3Sc3ccccc32)cc1,5.60,inactive
Cc1ccccc1C(=O)N1c2ccccc2Sc2ccccc21,5.51,inactive
O=C(Cc1cccc2ccccc12)N1c2ccccc2Sc2ccccc21,7.05,inactive
O=C(Cc1ccccc1)N1c2ccccc2Sc2ccccc21,6.21,inactive
O=C(c1cccc(Br)c1)N1c2ccccc2Sc2ccccc21,6.22,inactive
COc1ccc(C(=O)N2c3ccccc3Sc3ccccc32)cc1,5.82,inactive
O=C(c1ccc(-c2ccccc2)cc1)N1c2ccccc2Sc2ccccc21,,inactive
CC(C(=O)N1c2ccccc2Sc2ccccc21)c1ccccc1 (stereo not drawn),6.25,inactive
O=C(Cc1ccc(-c2ccccc2)cc1)N1c2ccccc2Sc2ccccc21,5.77,inactive
O=C(c1ccccc1)N1c2ccccc2Sc2ccccc21,5.24,inactive
O=C(CCc1ccccc1)N1c2ccccc2Sc2ccccc21,5.21,inactive
CC(C)(C)c1ccc(C(=O)N2c3ccccc3Sc3ccccc32)cc1,,inactive
CC(=O)Oc1ccc(C(=O)N2c3ccccc3Sc3ccccc32)cc1,4.64,inactive
O=C(c1ccc([N+](=O)[O-])cc1)N1c2ccccc2Sc2ccccc21,6.09,inactive
O=C(CCCc1ccccc1)N1c2ccccc2Sc2ccccc21,6.66,inactive
O=C(Cc1ccc2ccccc2c1)N1c2ccccc2Sc2ccccc21,7.55,inactive
O=C(/C=C/c1ccccc1)N1c2ccccc2Sc2ccccc21,5.57,inactive
Cc1cccc(C(=O)N2c3ccccc3Sc3ccccc32)c1,5.72,inactive
O=C(c1c2ccccc2cc2ccccc12)N1c2ccccc2Sc2ccccc21,8.46,inactive
O=C(c1ccc(Br)cc1)N1c2ccccc2Sc2ccccc21,5.89,inactive
CCC(C(=O)N1c2ccccc2Sc2ccccc21)c1ccccc1 (stereo not drawn),6.40,inactive
O=C(c1ccc2ccccc2c1)N1c2ccccc2Sc2ccccc21,6.33,inactive
